# The sample as a whole holds a higher share of hits than the screen did.
# KSHV LANA nucl: LANA-nucleosome interaction inhibition | FITC-LANA1-23 / chicken nucleosome fluorescence polarization; hits give low values | z-score (no concentration beside the values) | 51,000 compounds, 0.3% hits | AID 720717;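 active = both repeat wells score below -2 in polarization z-score versus plate sample wells, excluding overly bright wells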
#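 System – purified chicken nucleosomes with FITC-labelled LANA N-terminal peptide (1-23) · Amount – 240 nM purified chicken nucleosomes (480 nM peptide binding sites), final · Also added – 50 nM FITC-LANA1-23 probe · Medium – TEN-BT buffer, pH 7.5 · Incubation – compound with peptide–nucleosome mix 10–45 min at room temperature · Detection – fluorescence polarization, ex 480 nm, em 535 nm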
# Ab BasE inh: inhibitors of Acinetobacter baumannii siderophore enzyme BasE; inhibition, % (concentration not given with the values); purified BasE, fluorescence polarization binding displacement; AID 485350; 84,000 compounds, 0.1% hits; in the data active = inhibition above about 25%, passing the limit was not always enough;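 also: 0% = negative plate control signal and 100% = positive plate control signal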
# * hit, by the source's call; · = not tested or not shown; ! = a repeat was not active.
SMILES,KSHV LANA nucl,Ab BasE inh
CN1c2ccccc2C(=O)C(=C2SCCCS2)S1(=O)=O,-1.5,3
CCCOc1ccc(Cn2cnc3ccccc32)cc1,0.18,19
CC1CCN(S(=O)(=O)N2CCCC(C(=O)Nc3ccccc3C(=O)c3ccccc3)C2)CC1 (stereo not drawn),-2.2*,0
COc1ccc(-c2csc(/C(C#N)=C(\O)CSc3nccn3C)n2)cc1OC,·,31*
O=C(Nc1ccccc1)N(Cc1nc(-c2ccccc2)no1)C1CCCCC1,-2.1*,2
Nc1cccnc1Nc1ccccc1,-3.1*,24
CC1(C)CC(=O)c2cc(C#N)c(=O)n(-c3ccccc3)c2C1,-0.071,-2
O=C1c2cccc3c(N4CCCCC4)ccc(c23)C(=O)N1c1ccccn1,-6.2*,18
Cc1ccccc1N1OC2C(=O)N(c3sc4c(c3C#N)CCCC4)C(=O)C2C1c1cccs1 (stereo not drawn),0.23,2
CCN1CC=C2C(C#N)=C(N)C(C#N)(C#N)C(c3ccc(OC)c4ccccc34)C2C1 (stereo not drawn),-0.78,0
O=C(CCc1nc2ccccc2c(=O)[nH]1)Nc1ccc(F)cc1,·,14
Cc1noc(C)c1NC(N)=O,·,1
Cn1cc(Cl)c(C(=O)OCC(=O)NCc2ccccc2)n1,0.2,-3
C/C(=N/O)c1ccc(N2C(=O)C3C4C=CC(C4)C3C2=O)cc1 (stereo not drawn),0.2,2
Cc1ncc(CO)c(/C=N/N=C/c2ccc(Cl)cc2)c1O,0.88,3
COc1cc2cc(C(=O)c3ccccc3O)cnc2cc1OC,·,3
CCc1ccccc1NC(=S)N(CCC(C)C)C(C)c1ccco1 (stereo not drawn),0.6,2
COCCNC(=O)c1cc(Br)c(C)c(C)c1C,-2.4*,2
CCCCNC(=O)NC1C2CC3CC(C2)CC1C3 (stereo not drawn),0.8,26*
CCCN1CC=C2C(C#N)=C(N)C(C#N)(C#N)C(c3cccc(OC)c3)C2C1 (stereo not drawn),-0.46,11
CCCCCCn1c(=O)[nH]c2nc3cc(N)c(C)cc3nc2c1=O,·,12
CCN(C(=O)NC1(C(F)(F)F)Oc2ccc(Cl)cc2O1)C1CCCCC1 (stereo not drawn),-0.19,40*
COC(=O)c1cc(NC(=O)C2CCCN(S(=O)(=O)N3CCC(C)CC3)C2)cc(C(=O)OC)c1 (stereo not drawn),-1.5,1
CC(CNC(=O)c1cc(C2CC2)[nH]n1)c1ccccc1 (stereo not drawn),-1.4,-1
CCc1nc2ccc(C(=O)NCCc3ccco3)cc2nc1CC,-2.2*,2
SMILES,KSHV LANA nucl,Ab BasE inh
Cc1n[nH]c(C)c1Cc1ccc(C(=O)O)o1,0.9,-1
NNC(=O)CNc1ccc2c(c1)OCO2,·,-3
Cc1cc2c(n1-c1ccc(C(=O)NCCc3cccs3)cc1)CCCC2,-0.097,1
CCNC(=S)N1CCN(S(=O)(=O)c2ccc(Cl)cc2)CC1,-2.2*,3
O=C1c2c(O)ccc(O)c2C(=O)c2c(NCCNCCO)ccc(NCCNCCO)c21,-9.1*,1
Nc1nnc(-c2cccs2)c(=O)n1N,·,31*
OCc1cccn1-c1ncc(C(F)(F)F)cc1Cl,0.68,·
CCCCc1cc(=O)oc2c(CN(C)C)c(O)ccc12,0.71,20
Cn1c(SCc2ccccc2Cl)nnc1-c1oc2nc(-c3ccccc3)cc(-c3ccco3)c2c1N,-0.26,-7
O=C(Nc1ccccc1N1CCOCC1)c1cccc(N2C(=O)c3ccccc3C2=O)c1,·,0
O=C(O)CSc1nnc2n1-c1ccc(Cl)cc1NN2,-5.6*,28
CC(=O)n1cc(/C=N/NC(=O)c2cccc(O)c2)c2ccccc21,0.47,28*
CC1=CC(C)=NC2Nc3c(C)cc(C)cc3C(=N)C12 (stereo not drawn),-2.2*,5
Cc1cc(C(=O)NCC(C)c2ccccc2)n[nH]1 (stereo not drawn),-2.2*,0
CCN(CC)CCSc1nc2ccc(OC)cc2[nH]1,0.34,4
COc1ccc(CCN2C(=O)C(C)SC2c2ccc(C#N)cc2)cc1OC (stereo not drawn),·,0
CCN(CC)C(=O)NCc1ccccn1,-0.21,3
COc1cccc2c1C(=O)c1c(O)c3c(c(O)c1C2=O)C[C@@](O)(C(=O)CO)C[C@@H]3O[C@H]1C[C@H](N)[C@H](O)[C@H](C)O1,-8.5*!,15
Cc1cc(=O)n2[nH]c(C(=O)N3CCCC3)nc2n1,0.096,1
c1ccc(-c2oc3ncn4ncnc4c3c2-c2ccccc2)cc1,0.27,1
COc1ccc(-n2cc(C(=O)NCCCN3CCCC3=O)nn2)cc1,0.62,0
Cc1ccc(N2C(=O)NC(c3ccccc3)(C(F)(F)F)C2=O)nc1 (stereo not drawn),-2.3*,2
CN(C)c1ccc(C2Nc3sc4c(c3C(=O)N2C)CCCC4)cc1 (stereo not drawn),·,0
O=C(c1ccccc1)N(Cc1nc(-c2ccccc2)no1)C1CCCCC1,-1.8,2
O=C1c2cccc3c(N4CCOCC4)ccc(c23)C(=O)N1c1ccccc1,-3.1*,13
SMILES,KSHV LANA nucl,Ab BasE inh
COc1ccc(-c2cc(C(=O)N3CCOCC3)c3c(-c4ccc(Cl)cc4)[nH]nc3n2)cc1,1.9,-6
COC(=O)C1=C(C)NC(C)=C(C(=O)OC)C1C(=O)OCC(=O)c1ccc2c(c1)NC(=O)CO2,·,1
O=C(Cn1cc(/C=N/NC(=S)Nc2ccccc2)c2ccccc21)NCc1ccco1,-0.96,0
COc1ccccc1C1C2=C(CC(C)(C)CC2=O)Nc2nc3ccccc3n21 (stereo not drawn),-0.74,1
COCCn1c(C)cc(-c2csc(NCc3ccc(C)cc3)n2)c1C,·,-1
O=C(c1ccc2cn[nH]c2c1)N1CCCC1,-0.21,-2
C/C(=C\C(=O)c1cccnc1)Nc1ccccc1O,0.054,30*
O=C(Cc1ccc(F)cc1)Nc1cc(=O)[nH]c(=O)[nH]1,-2.2*,1
CCCN1CC=C2C(C1)C(c1ccc(C(=O)OC)cc1)C(C#N)=C(N)C2(C#N)C#N (stereo not drawn),-1.7,14
C1CNCCN1,1.5,-2
CCCCc1ccc(NC(=O)N=S2CCN(C(=O)c3ccc(Cl)cc3)CC2)cc1,·,1
CCOC(=O)N1CCN(C(=O)CC2c3ccccc3Oc3ccccc32)CC1,-1,1
Nc1cccc(C(=O)NC23CC4CC(CC(C4)C2)C3)c1,0.77,0
N#CCCn1cc(C(=O)CSc2ccccn2)c2ccccc21,·,32*
CCC(=O)NC(c1ccccc1OC)c1cc(Cl)c2cccnc2c1O (stereo not drawn),-1.6,0
O=C1NC(C(=O)O)Cc2ccccc21 (stereo not drawn),·,-1
O=C(NCc1ccccc1)c1cccnc1Nc1ccccc1,-1.1,0
COc1ncnc(Cl)c1N,0.22,-1
CCc1c(C)c(C#N)c2[nH]c3ccccc3n2c1=O,·,4
O=C(Nc1ccc2c(c1)CCC2)C1CCCO1 (stereo not drawn),-2.1*,1
CN(C(=O)NC(=O)Nc1ccc(C=C(C#N)C#N)cc1)S(C)(=O)=O,·,-1
CCN1C=CC2=C(C#N)C(N)C(C#N)(C#N)C(c3cccs3)C2C1 (stereo not drawn),-6.3*,16

# Bioassay records (PubChem)
